Screening results deposited in PubChem by several laboratories.
Most compounds without a hit are left out; they make up all but 1.7% or so of the library.
Myeloid diff MLP = induction of myeloid progenitor differentiation, primary screen, cell-based, flow cytometry, MLPCN library; ER-HoxA9 myeloid progenitors, lysozyme-GFP differentiation; AID 624256, 2012; calls only at 10 µM; 360,000 tested, 1% active;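 active = normalized GFP-positive differentiation at or above the plate's own cutoff, the solvent-only control mean plus 3 SD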;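 also: cells exposed to compound for four days before flow analysis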
T cell modulator = modulators of CD8 T cell-vesicle binding, primary screen, mouse 2C CD8+ T cells, flow cytometry. 2C CD8+ T cell-vesicle binding; stronger effect = lower value. 330,000 tested, 0.068% active. response (vesicle binding), % at 7 µM;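 active = response, share of CD8 T cells binding vesicles, and their 90th percentile fluorescence all below set limits, cut at about 80% in these data, passing the limit was not always enough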;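 also: values below 100% mean blocked vesicle binding to the CD8+ T cells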
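Incubation: binding step 1.5 h, 37 °C, antibody labelling 20 min, ice; system: murine 2C transgenic CD8+ T lymphocytes; technique: cytometric PE anti-B7-1 and Alexa647 anti-CD8 signals after 1% paraformaldehyde fixation; also added: QL9-charged Drosophila Ld/ICAM-1/B7-1 vesicles; control set: naked versus QL9-loaded vesicles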
DSG3 Ab inh = inhibitors of pemphigus antibody binding to DSG3, primary screen, biochemical, bead-based, flow cytometry, scFv-GFP; Desmoglein-3 (Homo sapiens), P32926; DSG3-coupled beads, scFv-anti-DSG3-GFP binding; stronger effect = lower value; binding (percent of control), % at 10 µM; 310,000 tested, 0.48% active;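 active = binding more than 3 SD below its plate's average and above zero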;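 also: hits lower antibody fragment binding to DSG3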
Vif imaging = HIV Vif self-association inhibitors, primary screen, imaging, HEK293T, single point. HEK293T cells, Vif self-association by quenched fluorescence, 24 h. inhibition, % at 7.49 µM. 340,000 tested, 0.35% active. AID 602346, 2012; in the data active = inhibition above about 50%, passing the limit was not always enough
Myeloid diff CP1 = inducers of myeloid progenitor differentiation, confirmation, cell-based, GFP/Mac1 flow cytometry, cherry pick 01 | calls only | ER-HoxA9 myeloid progenitors, GFP/Mac1 double-positive flow | 2,300 tested, 2% active | AID 651706, 2012 | shares compounds with Myeloid diff MLP;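 active = share of green or green-and-red cells above 9 and 9% in run 1 or 4 and 3% in run 2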
GFP autofluor = flagged as fluorescent in myeloid differentiation counter-screen. shares compounds with Myeloid diff MLP. ER-HoxA9 myeloid progenitors, no estrogen, GFP autofluorescence flow cytometry; vehicle wells 0%, positive control 100%. fluorescence response, % (no concentration beside the values). 2,300 tested, 7.4% active;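 active = over 5% cells positive for green fluorescent reporter, or over 2% positive for both it and APC stain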;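 also: range taken on the double positive population between DMSO and positive control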
Active calls of the source: *; i = inactive; ? = inconclusive; nt = no result given; + = active, no number.

SMILES	Myeloid diff MLP	T cell modulator	DSG3 Ab inh	Vif imaging	Myeloid diff CP1	GFP autofluor
CC1(C)O[C@@H]2[C@H](O1)[C@@H](COS(=O)(=O)O)O[C@H]2n1cc(Br)c(=O)[nH]c1=O	+	381.6	97.0	-1.3	i	0.0
CC(=O)Oc1ccc(N(C(C)=O)S(=O)(=O)c2ccc(Cl)cc2)c2ccccc12	i	191.8	111.3	13.5	nt	nt
CN1C(=O)N(CC(=O)c2ccc3c(c2)OCO3)C(=O)C12CCCCC2	i	nt	94.8	?	nt	nt
COc1ccc2cc(CN(Cc3ccco3)C(c3nnnn3C3CCCCC3)C(C)C)c(=O)[nH]c2c1 (configuration not stated)	+	146.1	107.5	nt	i	1.3
O=C(Nc1nccs1)c1ccc(-c2ccc([N+](=O)[O-])cc2)o1	+	443.2	113.0	80.4*	i	0.3
CN(C(=O)CSc1nc2ccccc2n1C)C1CCS(=O)(=O)C1 (configuration not stated)	i	i	94.5	-6.9	nt	nt
CCOc1cc(S(=O)(=O)Nc2ccc(Cl)cn2)ccc1F	+	231.3	nt	-0.3	i	0.3
Cc1ccc(Nc2nnc(SCC(=O)NC3CCS(=O)(=O)C3)s2)c(C)c1 (configuration not stated)	i	431.9	131.0	5.7	i	5.9*
O=C(Nc1ccc(S(=O)(=O)N2CCOCC2)cc1)c1ccc([N+](=O)[O-])o1	?	108.9	100.7	-2.8	nt	nt
CC(C)c1ccc(OCc2cccc(C(=O)N/N=C/c3cccnc3)c2)cc1	+	294.9	112.7	2.4	nt	nt
Cc1c(O)ccc(/C=N/Nc2nc(-c3cccnc3)nc3ccccc23)c1O	i	114.1	94.0	1.3	nt	nt
CC(=O)N1c2ccc3ccccc3c2C(C)CC12CCCCC2 (configuration not stated)	i	174.8	105.4	-36.7	nt	nt
C[C@H]1CN([C@@H](C)CO)C(=O)CCCn2cc(nn2)CO[C@@H]1CN(C)S(=O)(=O)c1ccc(Oc2ccccc2)nc1	+	nt	107.0	nt	nt	nt
C[C@@H]1CC=C[C@H]2[C@H]1C(=O)N(Cc1ccccc1)[C@H]2c1ccc(-c2ccc(F)cc2)cc1F	i	190.2	102.2	-2.3	i	0.0
COCCCNC(=O)C1CCC(=O)N(c2ccc3c(c2)OCO3)C1c1ccc(OC)cc1 (configuration not stated)	i	218.3	143.0	9.3	i	0.5
CC(C)CNC(=O)COC(=O)c1ccccc1SCC(=O)NCC(C)C	i	290.4	106.6	1.5	nt	nt
Cc1cc(C)c(C(O)c2ncc(-c3cccc(F)c3)[nH]2)c(C)c1 (configuration not stated)	i	nt	nt	-2.2	nt	nt
CCN(CC)C(=O)C1=C(C)N(Cc2ccccc2)C(=O)C(CC(=O)NCc2cccc3ccccc23)C1 (configuration not stated)	i	nt	nt	0.5	nt	nt
CCOC(=O)[C@]12CCCC=C1N(Cc1ccc3c(c1)OCO3)C(=O)[C@H](CC(=O)NCCCN1CCCC1=O)C2	i	nt	nt	nt	nt	nt
CCc1nc2ccc(C(=O)NCCC(C)C)cn2c1N(C)Cc1ccc(OC)cc1	i	nt	nt	1.7	nt	nt
O=[N+]([O-])c1ccc2[nH]c(O)c(N=NC(=S)NCC3CCCO3)c2c1 (configuration not stated)	i	327.6	98.9	-6.2	nt	nt
O=C(NN1CCCCC1)NN1CCCCC1	i	nt	nt	-2.3	nt	nt
COc1cc(Cl)c(CNC[C@H]2O[C@@H](n3cnc4c(=O)[nH]c(N)nc43)[C@H](O)[C@@H]2O)c(Cl)c1O	i	nt	nt	nt	nt	nt
COc1ccc(CNC(=O)c2sc(=O)n(Cc3cc(C(C)=O)ccc3OC)c2C)cc1	i	nt	nt	-3.1	nt	nt
COc1ccc(CC(=O)Nc2nc(OCCN3CCCC3=O)cnc2-c2cccc(C(F)(F)F)c2)cc1	i	nt	nt	-1.5	nt	nt
SMILES	Myeloid diff MLP	T cell modulator	DSG3 Ab inh	Vif imaging	Myeloid diff CP1	GFP autofluor
Cc1ccc(S(=O)(=O)NCCC(=O)Nc2ccc3c(c2)OCO3)cc1	i	168.3	nt	1.5	i	1.0
CCN(CC)S(=O)(=O)c1cc(NC(=O)C2CCN(c3ncnc4sc(C)c(C)c34)CC2)ccc1Cl	+	400.2	95.0	nt	i	0.3
CCOC(=O)C1=C(C(=O)OCC)N(CC2CCCCC2)CCC1=O	i	nt	96.5	-9.9	nt	nt
CCCCCCCC(=O)NNC(=O)c1ccc(F)cc1	i	497.5	91.9	-1.3	i	0.7
CCn1c(SCC(=O)Nc2cc(C)on2)nnc1-c1ccccc1	i	382.2	74.5	-14.3	nt	nt
CC1CN(C(=O)CCC(=O)NCc2ccc(Cl)cc2)c2ccccc2O1 (configuration not stated)	i	565.0	97.6	2.5	nt	nt
